This is an account of results in article PMC4216218 (Journal of Medicinal Chemistry, 2014).

“And” between values parts separate entries of the source, which are not always exact repeats. Equal entries are not always repeated.

For one test, the target named is factor XI (zymogen) (Homo sapiens, UniProt P03951). The test is classed as binding. The conditions noted are these: intrinsic tryptophan fluorescence, pH 7.4, 37 °C. An outline of the steps:
(§1)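 Human plasma factor XI or factor XIa (105 nM) was titrated at 37 °C with aliquots of 200–250 μM aqueous ligand in 50 mM Tris-HCl pH 7.4, 150 mM NaCl, 0.1% PEG8000. Intrinsic tryptophan fluorescence (λEX 280 nm) was followed. ΔF/F0 versus ligand concentration was fitted to a quadratic binding equation for KD and ΔFMAX.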

The target of the next test is DEGR-FXIa (Homo sapiens, UniProt P03951). The test can be described thus: Salt dependence of affinity of DEGR-FXIa. Format: binding. Put shortly:
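DEGR-factor XIa (250 nM) was titrated with ligand solutions at 37 °C in 50 mM Tris-HCl pH 7.4, 0.1% PEG8000, at 25, 50, 100 or 150 mM NaCl. Dansyl fluorescence was read at 547 nm (excitation 345 nm), and a quadratic fit gave KD,obs. […] At least two experiments were run.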

The target of the next test is DEGR-factor XIa (Homo sapiens, UniProt P03951). The test can be described thus: Fluorescence-based binding affinity, dansyl fluorescence. The conditions noted are these: saturating ligand, λEX 345 nm.
DEGR-factor XIa, sequence (P03951 19-387 limits assumed): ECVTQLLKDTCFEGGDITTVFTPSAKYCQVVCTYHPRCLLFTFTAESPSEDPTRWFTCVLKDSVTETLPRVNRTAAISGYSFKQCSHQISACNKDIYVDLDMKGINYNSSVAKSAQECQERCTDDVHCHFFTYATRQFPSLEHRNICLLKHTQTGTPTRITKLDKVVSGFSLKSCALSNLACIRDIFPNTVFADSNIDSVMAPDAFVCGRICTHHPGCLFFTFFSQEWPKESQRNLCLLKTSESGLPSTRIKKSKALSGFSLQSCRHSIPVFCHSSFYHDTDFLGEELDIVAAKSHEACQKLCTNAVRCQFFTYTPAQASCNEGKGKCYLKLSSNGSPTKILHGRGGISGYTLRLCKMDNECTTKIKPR
DEGR-factor XIa, sequence (P03951 388-625 limits assumed): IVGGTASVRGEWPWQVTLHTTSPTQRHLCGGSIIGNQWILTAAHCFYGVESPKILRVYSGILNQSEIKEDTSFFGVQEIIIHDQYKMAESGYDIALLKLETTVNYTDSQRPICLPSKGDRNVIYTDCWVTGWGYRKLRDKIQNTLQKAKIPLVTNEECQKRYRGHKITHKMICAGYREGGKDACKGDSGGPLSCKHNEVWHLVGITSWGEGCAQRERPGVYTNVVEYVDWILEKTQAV
For a further test, the target named is human factor XIa (Homo sapiens, UniProt P03951). As to the kind of experiment: Fluorescence-based binding affinity, intrinsic tryptophan fluorescence. The conditions noted are these: pH 7.4, 37 °C. An outline of the steps: as §1
human factor XIa, sequence (P03951 19-387 limits assumed): as the sequence (P03951 19-387 limits assumed) above
human factor XIa, sequence (P03951 388-625 limits assumed): as the sequence (P03951 388-625 limits assumed) above

DEGR-FXIa, sequence (P03951 19-387 limits assumed): as the sequence (P03951 19-387 limits assumed) above
DEGR-FXIa, sequence (P03951 388-625 limits assumed): as the sequence (P03951 388-625 limits assumed) above
factor XI (zymogen), sequence (P03951 19-625): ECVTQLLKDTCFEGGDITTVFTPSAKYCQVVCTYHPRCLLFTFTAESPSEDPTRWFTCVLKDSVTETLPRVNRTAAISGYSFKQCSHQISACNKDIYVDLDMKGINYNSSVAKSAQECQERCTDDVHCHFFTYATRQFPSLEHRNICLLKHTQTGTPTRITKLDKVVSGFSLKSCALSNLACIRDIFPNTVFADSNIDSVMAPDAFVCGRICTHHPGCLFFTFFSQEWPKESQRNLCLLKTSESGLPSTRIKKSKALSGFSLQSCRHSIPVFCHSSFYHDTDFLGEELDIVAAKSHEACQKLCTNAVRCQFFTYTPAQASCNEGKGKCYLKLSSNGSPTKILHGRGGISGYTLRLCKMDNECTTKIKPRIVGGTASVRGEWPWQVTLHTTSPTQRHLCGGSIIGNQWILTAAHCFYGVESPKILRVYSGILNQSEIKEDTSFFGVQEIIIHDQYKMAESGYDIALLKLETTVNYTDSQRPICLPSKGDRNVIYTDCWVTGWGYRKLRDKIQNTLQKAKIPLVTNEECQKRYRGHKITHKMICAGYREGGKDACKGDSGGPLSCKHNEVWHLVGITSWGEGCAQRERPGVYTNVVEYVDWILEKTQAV

The term Kd denotes the free concentration of one partner at which half of the binding sites on the other are occupied at equilibrium, for simple one-to-one binding. On factor XI (zymogen), heparin octasaccharide [H8] registered a Kd of 1800 ± 400 nM. Moreover, on DEGR-FXIa (pH 7.4, 37 °C), the “Z (number of ion-pairs formed)” value was found to be 0.64 ± 0.04; the “intercept of log KD,obs versus log[Na]” value was “–5.00 ± 0.04”; the “slope of log KD,obs versus log[Na]” value stood at 0.52 ± 0.03; the “ΔG0NI (binding energy due to nonionic forces)” value was 7.08 kcal/mol and 7.1 ± 0.02 kcal/mol. Also, the “ΔG0NI (nonionic binding energy contribution to the total)” value on DEGR-FXIa (pH 7.4, 37 °C) is reported as 90.5%. Also, on DEGR-FXIa (pH 7.4, I 0.15), the “ΔG0I (binding energy due to ionic forces)” value was 0.75 kcal/mol. At DEGR-FXIa (read-out: KD,NI (nonionic affinity), dissociation constant at [Na+] = 1 M), the Kd was 10100 ± 400 nM. The “blue-shift of emission wavelength of DEGR-FXIa” value at DEGR-factor XIa is reported as about 3 nm. Also, on human factor XIa, the Kd worked out at 900 ± 200 nM and the ΔFMAX result is reported as “–68 ± 2%”.
